Experimental findings from ChEMBL document CHEMBL4715758, “Hit-to-Lead Optimization of a Novel Class of Potent, Broad-Spectrum Trypanosomacides” (J Med Chem, 2016) are described below.

Series [1] is described as follows: Intrinsic clearance in mouse liver microsomes assessed per mg protein measured after 60 mins in presence of NADPH generating system by LC-MS analysis. In kind it is ADME, Microsome. To be noted: read-out: CLH.
Series [2] in a line: Intrinsic clearance in human liver microsomes assessed per mg protein measured after 60 mins in presence of NADPH generating system by LC-MS analysis. Format: ADME, Microsome. To be noted: read-out: CLH.
Series [3] has as its system Trypanosoma cruzi. Nature of the series: Antitrypanosomal activity against Trypanosoma cruzi Tulahuen strain trypomastigotes infected in rat H9c2 cells incubated for 72 hrs by DRAQ5 DNA dye based imaging analysis. Format: functional, organism-based. As to conditions: H9c2, 72 h.
The nature of series [4]: Metabolic stability in human liver microsomes assessed as degradation half-life measured after 60 mins in presence of NADPH generating system by LC-MS analysis. To be noted: read-out: T50. Format: ADME, Microsome. (Liver microsomes are vesicles of endoplasmic reticulum, rich in cytochrome P450 enzymes.)
The subject of series [5] is Trypanosoma brucei brucei. Nature of the series: Antitrypanosomal activity against Trypanosoma brucei brucei Lister 427 strain blood stream forms incubated for 48 hrs by resazurin dye based fluorescence assay. Format: functional, organism-based. As to conditions: Lister 427, 48 h. On the technique in general: Resazurin is reduced to fluorescent resorufin, in cell work by metabolically active cells.

Series [6] can be described thus: Selectivity index, ratio of IC50 for cytotoxicity against human HEK293 cells assessed as reduction in cell viability to IC50 for antitrypanosomal activity against Trypanosoma brucei brucei Lister 427 blood stream form. In kind it is toxicity, cell-based. As to conditions: read-out: Ratio IC50.
Series [7] can be described thus: Metabolic stability in mouse liver microsomes assessed as degradation half-life measured after 60 mins in presence of NADPH generating system by LC-MS analysis. In kind it is ADME, Microsome. As to conditions: read-out: T50.
Series [8] can be described thus: Selectivity index, ratio of IC50 for cytotoxicity against rat H9c2 cells assessed as reduction in cell viability to IC50 for antitrypanosomal against Trypanosoma cruzi Tulahuen trypomastigotes infected in rat H9c2 cells. In kind it is toxicity, cell-based. To be noted: read-out: Ratio IC50.
Series [9] has as its system Trypanosoma cruzi. The experiment in a line: Antitrypanosomal activity against Trypanosoma cruzi infected in vero cells assessed as reduction in parasite growth inhibition incubated for 96 hrs by time kill assay relative to nifurtimox. In kind it is functional.
The nature of series [10]: Kinetic solubility of compound at pH 2 by nephelometry. Format: physicochemical. To be noted: buffer, read-out: Kinetic_solubility.
Series [11] relates to Trypanosoma cruzi. The experiment in a line: Inhibition of Trypanosoma cruzi Tulahuen C4 CYP51 expressed in Escherichia coli JM109 using BOMCC as substrate in presence of NADPH by fluorescence assay.
The nature of series [12]: Kinetic solubility of compound at pH 6.5 phosphate buffer by nephelometry. In kind it is physicochemical. As to conditions: read-out: Kinetic_solubility.
A short description of series [13]: Partition coefficient, log D of compound at pH 7.4 by HPLC. In kind it is physicochemical. To be noted: octanol/water.
For series [14], the system named is Trypanosoma cruzi. Nature of the series: Antitrypanosomal activity against Trypanosoma cruzi infected in vero cells assessed as parasite growth inhibition incubated from 24 to 96 hrs by time kill assay. In kind it is functional, organism-based.
Series [15] has as its system Trypanosoma cruzi. The experiment in a line: Antitrypanosomal activity against Trypanosoma cruzi infected in vero cells assessed as minimum concentration required for parasite growth inhibition incubated from 24 to 96 hrs by time kill assay. Format: functional. As to conditions: time 24-96 hrs, read-out: MEC.
The next series relates to Vero. Nature of the series: Cytotoxicity against African green monkey Vero cells assessed as reduction in cell viability. In kind it is cell-based. To be noted: chlorocebus sabaeus.
The nature of series [16]: Protein binding in human plasma by HPLC-MS analysis. Format: ADME, cell-free. As to conditions: read-out: PPB (converted).
Series [17] can be described thus: Metabolic stability in human liver microsomes assessed as half-life measured after 60 mins in presence of NADPH generating system by LC-MS analysis. Format: ADME, Microsome.
In series [18] the test system is Trypanosoma cruzi. The experiment in a line: Antitrypanosomal activity against Trypanosoma cruzi Tulahuen strain trypomastigotes infected in rat H9c2 cells at 10 uM incubated for 72 hrs by DRAQ5 DNA dye based imaging analysis relative to control. In kind it is functional.
The test system of series [19] is Trypanosoma brucei brucei. The experiment in a line: Antitrypanosomal activity against Trypanosoma brucei brucei Lister 427 strain blood stream form assessed as parasite growth inhibition at 10 uM incubated for 48 hrs by resazurin dye based fluorescence assay relative to control. Format: functional. To be noted: Lister 427, 48 h. An outline of the steps: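 Alamar Blue (resazurin) growth-inhibition screen against T. b. brucei at 10 μM, the same assay used to find the original hit. Compounds reaching 50% or greater inhibition were then taken into concentration–response testing for IC50.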

The test system of another series is Leishmania donovani. Nature of the series: Antileishmanial activity against Leishmania donovani MHOM/ET/67/L82 amastigotes measured after 72 hrs by alamar blue dye based fluorimetry analysis. To be noted: MHOM/ET/67/L82, 72 h. Format: functional, organism-based.
Another series has as its system L6. Nature of the series: Cytotoxicity against rat L6 cells assessed as reduction in cell viability measured after 72 hrs by alamar blue dye based fluorimetry analysis. To be noted: L6, 72 h.
The test system of series [20] is Trypanosoma cruzi. Nature of the series: Antitrypanosomal activity against Trypanosoma cruzi Tulahuen C4 strain amastigotes infected in rat L6 cells measured after 96 hrs by inverted microscopy analysis. In kind it is functional, organism-based. As to conditions: Tulahuen C4, L6, 96 h.
The test system of the next series is Plasmodium falciparum. The experiment in a line: Antiplasmodial activity against chloroquine and pyrimethamine resistant erythrocytic stage of Plasmodium falciparum K1 strain assessed as reduction in [3H]hypoxanthine incorporation measured after 48 hrs by liquid scintillation counting method. In kind it is functional, organism-based.
Series [21] has as its system Trypanosoma brucei rhodesiense. The experiment in a line: Antitrypanosomal activity against Trypanosoma brucei rhodesiense STIB900 trypomastigotes incubated for 72 hrs by resazurin dye based fluorescence assay. In kind it is functional, organism-based. To be noted: STIB900, 72 h.

Values after ≈ are worked out from the molar mass of the structure shown. Active and inactive are the calls of the source. The calls are words filed in the database; no cut-off is given here.

The term IC50 denotes the point on the concentration scale where inhibition reaches its midpoint. In the case of `O=C(NCCc1csc(-c2ccccc2F)n1)N1CCCCC1`, the results for the microsomal CLint in series [1] and in [2] were greater than 1600 µL/min/mg and 439 µL/min/mg, respectively. Also, the IC50 is 10 nM with Trypanosoma cruzi [3] and 16 nM in series [5]. For the same compound, the figures for the half-life in series [4] and in series [7] were 4 min and less than 2 min, respectively. Moreover, the selectivity ratio in [6] is 650; in series [8] it was greater than 3980.
What is called inhibition is the relative decrease from the control value, in per cent. The logD is the decadic logarithm of the distribution of all forms, ionised or not, between an organic phase and buffer at a given pH. As to `Cc1ccoc1C(=O)NCCc1csc(-c2ccccc2)n1`, the Imax with Trypanosoma cruzi [9] was 104%. The solubility kinetic in series [10] and in [12] was 6 µg/mL (≈ 19.2 µM) in each case. In the series on Trypanosoma cruzi [11], the inhibition result was “inactive”. In series [13], this compound showed a pH-dependent lipophilicity (logD) of 3.5. For the same compound, the values for the IC50 (in the series on Trypanosoma cruzi [14]; in series [5]) were 600 nM and 130 nM, respectively. Further, the minimal effective concentration with Trypanosoma cruzi [15] is 0.6 µM. Moreover, in [6], the selectivity ratio amounted to 666. Besides, the Activity in the series on Vero came to 50 µM. Besides, the fraction unbound in [16] is 0.05.
For `O=C(NCCc1csc(-c2ccccc2)n1)C1CCCC1`, the microsomal CLint in series [2] turned out to be 296 µL/min/mg. Besides, in series [4], the half-life worked out at 6 min.
Consider `CC(C)OC(=O)NCCc1csc(-c2ccc(F)cc2F)n1`, for which, in [2], the microsomal CLint is 135 µL/min/mg. This compound also had a half-inhibitory concentration (IC50) in the series with Trypanosoma cruzi [3] of 130 nM. Besides, the half-life in [17] is 10 min. Besides, in series [8], the selectivity ratio is greater than 398.
`CC(=O)NCCc1csc(-c2ccccc2)n1`: the inhibition at 10 µM (in the series with Trypanosoma cruzi [18]; in series [19]) was less than 50% throughout.
Consider `CCN(CC)C(=O)NCCc1csc(-c2ccc(F)cc2F)n1`, for which the microsomal CLint in [2] came to 177 µL/min/mg. Moreover, the concentration for half-maximal inhibition (IC50) with Trypanosoma cruzi [3] is 250 nM. The half-life in series [17] stood at 8 min. Further, the selectivity ratio in series [8] was greater than 199.
With `O=C(NCCc1csc(-c2ccccc2)n1)c1ccccn1`, the IC50 in the series with Leishmania donovani came out at 12000 nM; in the series on L6, 66000 nM; in series [5] it was 300 nM; in the series on Trypanosoma cruzi [20], 900 nM; in the series on Plasmodium falciparum it was 65000 nM; in series [21] it was 220 nM. Moreover, the selectivity ratio in series [6] was 139.
In the case of `CCC(=O)NCCc1csc(-c2ccccc2)n1`, the inhibition at 10 µM (in the series on Trypanosoma cruzi [18]; in series [19]) was less than 50% in each case.
Compound `O=C(NCCc1csc(-c2ccccc2)n1)c1cccc(C(F)(F)F)c1` came in with an inhibition at 10 µM in the series on Trypanosoma cruzi [18] of less than 50%. In [5], this compound yielded a half-maximal inhibitory concentration (IC50) of 11600 nM. Moreover, the selectivity ratio in [6] was determined as 1.8.
As for `O=C(NCCc1csc(-c2ccccc2)n1)c1ccccc1F`, the 50% inhibitory concentration (IC50) in the series on Leishmania donovani was 11000 nM; in the series on L6, 79000 nM; in the series with Trypanosoma cruzi [20], 1100 nM; in [21], 420 nM.
As for `COc1ccc(-c2nc(CCNC(=O)N3CCCCC3)cs2)cc1`, the inhibition at 10 µM with Trypanosoma cruzi [18] is less than 50%; in series [19] it was greater than 50%.
Turning to `O=C(NCCc1csc(-c2ccccc2)n1)N1CCCCC1`, the microsomal CLint in [2] was 244 µL/min/mg. The solubility kinetic was found to be 50 µg/mL (≈ 159 µM) in [10] and 25 µg/mL (≈ 79.3 µM) in [12]. The same compound registered an IC50 with Trypanosoma cruzi [3] of 39 nM. Moreover, the logD in series [13] stood at 3.2. The half-life in [4] stood at 7 min. In addition, the fraction unbound in series [16] is 0.1.
Consider `O=C(NCCc1csc(-c2ccccc2)n1)N1CCCC1`, for which the microsomal CLint in [2] was determined as 177 µL/min/mg. Moreover, the results for the solubility kinetic in series [10] and in series [12] were greater than 100 µg/mL and 50 µg/mL (≈ 166 µM), respectively. The IC50 is 320 nM in the series with Trypanosoma cruzi [3]; 17000 nM in the series on Leishmania donovani; 144000 nM in the series on L6; 96 nM in the series on Trypanosoma cruzi [20]; 46 nM in series [21]. In series [13], this compound displayed a logD of 2.8. Also, in series [4], the half-life came out at 10 min. Moreover, the fraction unbound in series [16] is 0.14.
As for `O=C(NCCc1csc(-c2ccccc2)n1)c1cnco1`, the inhibition at 10 µM (in the series with Trypanosoma cruzi [18]; in [19]) was less than 50% each time.
`CC(C)(C)C(=O)NCCc1csc(-c2cccc(F)c2)n1`: the concentration for half-maximal inhibition (IC50) came to 46000 nM in the series with Leishmania donovani; 62000 nM in the series on L6; 2300 nM in the series with Trypanosoma cruzi [20]; 35000 nM in the series on Plasmodium falciparum; 1500 nM in [21].
Take `O=C(NCCc1csc(-c2ccccc2)n1)c1ccc2ccccc2c1`: 16000 nM corresponded to half-maximal inhibition in the series with Trypanosoma cruzi [3] (IC50). Moreover, the inhibition at 10 µM in series [19] was less than 50%. In [8], the selectivity ratio is greater than 3.1.
Take `O=C(NCCc1csc(-c2ccc(F)cc2)n1)N1CCCCC1`: the values for the microsomal CLint in series [1] and in [2] were greater than 1600 µL/min/mg and 160 µL/min/mg, respectively. Besides, the 50% inhibitory concentration (IC50) with Trypanosoma cruzi [3] was 30 nM; in series [5], 24 nM. Also, the half-life was 11 min in [4] and less than 2 min in [7]. The selectivity ratio was 431 in series [6] and greater than 1580 in series [8].
On to `O=CNCCc1csc(-c2ccccc2)n1`, for which the inhibition at 10 µM (in the series with Trypanosoma cruzi [18]; in series [19]) was less than 50% throughout.
Turning to `O=C(NCCc1csc(-c2ccc(F)cc2F)n1)c1cc(F)ccc1F`, the microsomal CLint in series [2] was 231 µL/min/mg. This compound also came in with a half-maximal inhibitory concentration (IC50) with Trypanosoma cruzi [3] of 130 nM. In series [17], the half-life turned out to be 6 min. Moreover, the selectivity ratio in series [8] is greater than 398.
Turning to `O=C(NCCc1csc(-c2ccccc2)n1)c1cccc(S(F)(F)(F)(F)F)c1`, the inhibition at 10 µM (in the series on Trypanosoma cruzi [18]; in [19]) was less than 50% each time.
Turning to `Cc1ccc(C(=O)NCCc2csc(-c3ccccc3)n2)cc1`, half-maximal inhibition in the series with Trypanosoma cruzi [3] (IC50) required 40000 nM. Moreover, in [19], the inhibition at 10 µM is less than 50%. Moreover, the selectivity ratio in series [8] stood at 1.2.
`O=C(NCCc1csc(-c2cccc(F)c2)n1)N1CCCCC1`: the microsomal CLint in series [1] was greater than 1600 µL/min/mg; in [2] it was 445 µL/min/mg. The half-life is 4 min in [4] and less than 2 min in series [7]. In series [5], this compound showed an IC50 of 26 nM. Besides, the selectivity ratio in [6] was determined as 398.
As for `O=C(Cc1ccc2c(c1)OCO2)NCCc1csc(-c2ccccc2)n1`, half-maximal inhibition with Trypanosoma cruzi [3] (IC50) was put at 40000 nM. Moreover, the inhibition at 10 µM in series [19] was less than 50%. In addition, the selectivity ratio in series [8] is greater than 1.2.
